Assay [1] concerns the target T1, Polyunsaturated fatty acid 5-lipoxygenase (Homo sapiens) (UniProt P09917).
T1 sequence (whole entry): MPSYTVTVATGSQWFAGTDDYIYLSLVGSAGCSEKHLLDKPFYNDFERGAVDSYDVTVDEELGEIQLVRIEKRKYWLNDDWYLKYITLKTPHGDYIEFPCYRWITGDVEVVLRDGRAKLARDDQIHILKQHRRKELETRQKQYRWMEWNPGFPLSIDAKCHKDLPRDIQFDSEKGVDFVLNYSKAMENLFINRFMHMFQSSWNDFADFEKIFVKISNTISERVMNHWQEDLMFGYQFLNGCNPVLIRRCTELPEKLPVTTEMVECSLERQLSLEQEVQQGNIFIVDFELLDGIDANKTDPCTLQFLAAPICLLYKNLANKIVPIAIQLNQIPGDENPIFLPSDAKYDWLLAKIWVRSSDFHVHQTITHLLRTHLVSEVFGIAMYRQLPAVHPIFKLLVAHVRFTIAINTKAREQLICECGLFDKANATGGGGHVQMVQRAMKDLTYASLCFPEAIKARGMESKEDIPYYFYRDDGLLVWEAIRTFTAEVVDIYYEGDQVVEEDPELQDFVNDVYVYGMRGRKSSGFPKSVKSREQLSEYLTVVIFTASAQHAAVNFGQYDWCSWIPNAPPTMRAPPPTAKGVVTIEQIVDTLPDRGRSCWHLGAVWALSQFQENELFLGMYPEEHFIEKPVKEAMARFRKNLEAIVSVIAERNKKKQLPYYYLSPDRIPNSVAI
Put plainly: Inhibition of calcium ionophore (A23187)-stimulated human 5-LO assessed as reduction of LTB4 production by measuring remaining activity at 100 uM preincubated for 15 mins followed by calcium ionophore (A23187) addition measured after 15 mins by LC-MS/MS analysis. The essentials: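 Heparinized human whole blood (500 µL) preincubated with compound 15 min at 37 °C, then stimulated with 20 µM calcium ionophore A23187 in autologous plasma for 15 min at 37 °C. Plasma spiked with deuterated LTB₄ and HETE internal standards, extracted into ethyl acetate, analysed by LC–MS/MS. Inhibition scored when a level fell by 33% or more versus control.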

Assay [2] deals with T2, Prostaglandin G/H synthase 2 (Homo sapiens) (UniProt P35354).
T2 sequence (whole entry): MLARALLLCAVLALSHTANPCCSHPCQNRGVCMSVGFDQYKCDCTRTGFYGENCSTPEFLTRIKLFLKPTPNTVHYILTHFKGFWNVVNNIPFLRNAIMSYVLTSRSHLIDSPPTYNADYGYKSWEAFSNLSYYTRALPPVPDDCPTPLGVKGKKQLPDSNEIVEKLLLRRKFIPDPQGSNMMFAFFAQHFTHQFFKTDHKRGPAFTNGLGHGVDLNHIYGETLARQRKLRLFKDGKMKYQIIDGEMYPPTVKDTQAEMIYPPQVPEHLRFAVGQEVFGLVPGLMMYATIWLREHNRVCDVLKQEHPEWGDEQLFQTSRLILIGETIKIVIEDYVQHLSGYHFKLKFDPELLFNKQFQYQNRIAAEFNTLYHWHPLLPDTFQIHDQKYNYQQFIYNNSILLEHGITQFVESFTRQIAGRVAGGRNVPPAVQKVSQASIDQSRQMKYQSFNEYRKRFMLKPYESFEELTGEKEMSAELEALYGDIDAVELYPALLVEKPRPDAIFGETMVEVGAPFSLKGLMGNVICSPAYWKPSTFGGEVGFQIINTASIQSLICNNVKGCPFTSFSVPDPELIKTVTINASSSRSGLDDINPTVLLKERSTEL
Put plainly: Inhibition of LPS-stimulated COX2 in human whole blood assessed as reduction in PGE2 production by measuring remaining activity at 100 uM preincubated for 15 mins followed by LPS addition measured after 24 hrs by LC-MS/MS analysis. The essentials: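 Heparinized human whole blood (500 µL) mixed with compound in DMSO, with acetylsalicylic acid added to block COX-1, held 15 min at 37 °C, then stimulated with LPS in autologous plasma to induce COX-2/mPGES-1. After 24 h at 37 °C, samples chilled 5 min on ice; plasma collected, prostaglandins extracted and measured by LC–MS/MS. Remaining activity given relative to vehicle control.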

In assay [3] the target is T3, Prostaglandin E synthase (Homo sapiens) (UniProt O14684).
T3 sequence (whole entry): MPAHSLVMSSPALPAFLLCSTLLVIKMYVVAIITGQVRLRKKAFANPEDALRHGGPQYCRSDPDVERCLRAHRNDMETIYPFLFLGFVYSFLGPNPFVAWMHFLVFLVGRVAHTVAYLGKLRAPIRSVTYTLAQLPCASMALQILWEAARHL
Put plainly: Inhibition of mPGES-1 in human HeLa cells using PGH2 as substrate assessed as inhibition of IL-1beta/TNFalpha-stimulated PGE2 production at 100 uM after 24 hrs by LC-MS/MS analysis. The format is cell-based. The essentials: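 HeLa cells (2 × 10⁴ per well) grown 24 h at 37 °C, then given fresh medium with 1 ng/mL IL-1b + 5 ng/mL TNFa (or PBS for unstimulated control) plus compound (1, 10 or 100 µM) or DMSO for 24 h at 37 °C. Supernatant mixed with H₃PO₄, EDTA and deuterated internal standards; PGE₂ measured by SPE and LC–MS/MS.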

Assay [4] concerns the target T2, Prostaglandin G/H synthase 2 (Homo sapiens). Put plainly: Inhibition of recombinant human COX2 using […] at 10 uM by LC-MS/MS analysis. The essentials: (§1)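 Ovine COX-1 and recombinant human COX-2 tested directly with a commercial COX inhibitor screening kit, following the manufacturer's protocol. COX-derived PGH₂ reduced with SnCl₂; the resulting PGE₂, PGD₂ and PGF₂a diluted in MeOH, spiked with deuterated internal standards and quantified by SPE and LC–MS/MS.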

Assay [5] concerns the target T4, Prostaglandin G/H synthase 1 (Ovis aries) (UniProt P05979).
T4 sequence (whole entry): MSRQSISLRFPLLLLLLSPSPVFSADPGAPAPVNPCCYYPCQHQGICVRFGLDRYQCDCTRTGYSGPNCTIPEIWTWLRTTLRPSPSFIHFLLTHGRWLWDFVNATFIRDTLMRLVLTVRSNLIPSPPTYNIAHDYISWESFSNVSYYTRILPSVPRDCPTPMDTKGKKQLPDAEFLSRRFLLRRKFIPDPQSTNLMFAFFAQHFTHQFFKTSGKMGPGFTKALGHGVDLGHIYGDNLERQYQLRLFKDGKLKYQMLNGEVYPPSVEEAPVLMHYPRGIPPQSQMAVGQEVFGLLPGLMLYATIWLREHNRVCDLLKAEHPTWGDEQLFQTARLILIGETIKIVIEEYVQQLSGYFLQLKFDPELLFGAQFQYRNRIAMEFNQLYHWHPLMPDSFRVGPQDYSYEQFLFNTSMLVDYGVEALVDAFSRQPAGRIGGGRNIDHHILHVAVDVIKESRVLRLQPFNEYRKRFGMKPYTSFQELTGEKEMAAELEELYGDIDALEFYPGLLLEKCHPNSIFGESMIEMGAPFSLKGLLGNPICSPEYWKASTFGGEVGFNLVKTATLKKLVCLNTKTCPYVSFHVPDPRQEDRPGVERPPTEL
Put plainly: Inhibition of ovine COX1 using […] at 10 uM by LC-MS/MS analysis. The essentials: as §1

Active and inactive are the calls of the source. The calls are words filed in the database; no cut-off is given here. Where only a bound is given, the exact number is not on record here.

`COc1ccc(CN(Cc2ccccc2)S(=O)(=O)c2ccc(C(=O)O)cc2)cc1`: the Activity in assay [1] stood at 110%; in assay [2], 74.4%. Further, in assay [3], the inhibition result is “Active”. Further, the inhibition in assay [4] and in assay [5] was below 0% throughout.
For the molecule `O=C(O)c1ccc(S(=O)(=O)N(Cc2ccccc2)c2ccc(Oc3ccccc3)cc2)cc1`, the Activity in assay [1] was 140%; in assay [2] it was 66.8%. For the same molecule, in assay [3], the inhibition result was “Active”. In addition, the inhibition in assay [4] was below 0%; in assay [5] it was 12.4%.
On the same counts, the results for `O=C(O)c1ccc(S(=O)(=O)N(Cc2ccccc2)Cc2ccc(Oc3ccccc3)cc2)cc1` are 90.8%, 88.7%, “Active”, 3.1% and 0.3%.
On the same counts, the results for `O=C(O)c1ccc(S(=O)(=O)N(Cc2ccccc2)Cc2ccc(Nc3ccccc3)cc2)cc1` are 47%, 61.2%, “Active”, 12.9% and below 0%.
On the same counts, the results for `COc1ccc(CN(CC2CCCCC2)S(=O)(=O)c2ccc(C(=O)O)cc2)cc1` are 60.4%, 39%, “Active”, 18.5% and 10.3%.

As a reminder, the inhibition is the share of the control response that was lost under treatment.

For the origin of these results see ChEMBL document CHEMBL3091291, “Synthesis and pharmacological characterization of benzenesulfonamides as dual species inhibitors of human and murine mPGES-1” (Bioorg Med Chem, 2013).
